Paper PMC7918756 (The Journal of Experimental Medicine, 2021)

Tests used:
[1] = system: HASMCs (human primary bronchial smooth muscle cells); experiment: impedance-based HASMC contraction assay; type: cell-based
mouse TRPA1 = mouse TRPA1 (Mus musculus, UniProt Q8BLA8); experiment: CHO cell line FLIPR Ca2+ assay, CA-evoked; type: cell-based
Method in brief: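 Mouse TRPA1-expressing CHO cells, fluorescent Ca2+ dye loaded, were exposed 10 min to a test compound concentration series and then challenged with cinnamaldehyde. Peak fluorescence responses were used to derive concentration-dependent inhibition.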

HASMCs = experiment: calcium imaging, AITC-induced calcium flux in primary cells; type: cell-based, human; conditions: HASMCs treated with TRPA1 agonist AITC
Method in brief: (§1)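 Cells were imaged 15–24 h after plating, with fluorescence sampled at 0.5 Hz. TRPA1 activity was evoked by perfusing saline containing 50 µM AITC.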

[2] = target: cynomolgus (cyno) monkey TRPA1 (Macaca fascicularis, UniProt A0A2K5VSJ1); experiment: CHO cell line FLIPR Ca2+ assay, CA-evoked; type: cell-based
guinea pigs [3] = experiment: AITC-induced dermal blood flow; type: in vivo, guinea pig; conditions: oral 5, 15 or 45 mg/kg, 3.5 h before AITC skin challenge
Method in brief: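 Female Hartley guinea pigs, 5 wk old, were dosed orally with 0, 5, 15 or 45 mg/kg test compound in 85% MCT/15% DMSO, 3.5 h before topical AITC. Dermal blood flow was imaged by laser speckle contrast imaging. Traces were normalised to fold-change against the mean pre-AITC baseline.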

guinea pigs [4] = experiment: OVA challenge model of asthma in guinea pigs; type: in vivo, guinea pig; conditions: single oral administration of 70 mg/kg
Method in brief: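 Hartley guinea pigs were immunised i.p. on days 0 and 7 with 100 mg OVA plus 80 mg alum in PBS. On day 28 they were challenged with nebulised 0.1% OVA in PBS for 30 min. Vehicle or test compound was given by gavage 3 h before challenge. Animals were euthanised 24 h later, with aortic blood taken for PK.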

healthy volunteers [5] = experiment: Phase 1 SAD study, AITC skin challenge; type: in vivo, human
Method in brief: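 Randomised, double-blind, single ascending oral dose study in fasted healthy volunteers: six active and two placebo per cohort, at 25, 75, 200 or 600 mg (tablets). AITC skin challenge was at 3 h (25 mg), 8 h (75 mg) or 6 h (200/600 mg) post-dose. DBF was recorded by LSCI from 2 min before to 21 min after AITC. Pain and itch were rated 0–10 at 2–20 min. DBF AUC0–10 min and maximal scores were compared with pooled placebo (Dunnett's); plasma concentrations were measured by validated bioanalysis.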

[6] = system: cross-species hepatocytes; experiment: hepatocyte metabolic stability, cross-species summary; type: in vitro ADME
Method in brief: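 Test compound at 1 µM was incubated with pooled cryopreserved hepatocytes from female CD-1 mouse, male Sprague-Dawley rat, male beagle dog, male cynomolgus monkey and mixed-gender human.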

HLFs = experiment: calcium imaging, AITC-induced calcium flux in primary cells; type: cell-based, human; conditions: HLFs treated with TRPA1 agonist AITC
Method in brief: as §1

healthy volunteers [7] = experiment: Phase 1 SAD study, safety and tolerability; type: in vivo, human; conditions: single oral dose 25-600 mg
Method in brief: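 Healthy volunteers received a single oral dose, fasted, randomised 6 active:2 placebo per cohort at 25, 75, 200 or 600 mg. Safety and tolerability was the primary outcome. Escalation targeted about two- to threefold exposure increases, decided after review of safety and PK data up to 72 h post-dose.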

rats [8] = experiment: AITC-induced dermal blood flow; type: in vivo, rat; conditions: oral 3 or 10 mg/kg, 3 h before AITC skin challenge
Method in brief: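 Rats dosed orally 3 h before imaging with 0, 3.0 or 10.0 mg/kg test compound in 85% MCT / 15% DMSO. Topical AITC skin challenge. Dermal blood flow recorded by laser speckle contrast imaging. Traces normalised to fold-change by subtracting and dividing by the mean baseline DBF before AITC. DBF rise-time and maximal level assessed.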

human TRPV1 = human TRPV1 (Homo sapiens, UniProt Q8NER1); experiment: Ca2+ responses evoked by 30 nM capsaicin; type: cell-based
rats [9] = experiment: AITC-induced vascular leakage; type: in vivo, rat; conditions: rats, 1, 3 and 10 mg/kg, 3 h before topical AITC
Method in brief: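 Rats dosed 3 h beforehand were given 2% Evans blue i.v. (saline, 2.5 ml/kg) under isoflurane. Then 25 µl 20% AITC went on one ear and mineral oil on the other. Ear thickness was measured. At 20 min after AITC, dye was extracted in formamide (24 h, 65°C) and read at 620 nm.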

rats [10] = experiment: OVA challenge model of asthma in rats; type: in vivo, rat; conditions: oral
Method in brief: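 Sensitised Brown Norway rats were challenged from day 28 with aerosolised 2% OVA in PBS, 30 min daily for 4 consecutive days. Vehicle or test compound was gavaged 3 h before each challenge; dexamethasone 5 mg/kg orally was the positive control. BALF was collected 24 h after the final treatment, eight rats per group.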

human TRPC6 = target: T1, human TRPC6 (Homo sapiens, UniProt Q9Y210); experiment: membrane potential assay using 75 μM carbochol; type: cell-based
T1 sequence (Q9Y210 1-931): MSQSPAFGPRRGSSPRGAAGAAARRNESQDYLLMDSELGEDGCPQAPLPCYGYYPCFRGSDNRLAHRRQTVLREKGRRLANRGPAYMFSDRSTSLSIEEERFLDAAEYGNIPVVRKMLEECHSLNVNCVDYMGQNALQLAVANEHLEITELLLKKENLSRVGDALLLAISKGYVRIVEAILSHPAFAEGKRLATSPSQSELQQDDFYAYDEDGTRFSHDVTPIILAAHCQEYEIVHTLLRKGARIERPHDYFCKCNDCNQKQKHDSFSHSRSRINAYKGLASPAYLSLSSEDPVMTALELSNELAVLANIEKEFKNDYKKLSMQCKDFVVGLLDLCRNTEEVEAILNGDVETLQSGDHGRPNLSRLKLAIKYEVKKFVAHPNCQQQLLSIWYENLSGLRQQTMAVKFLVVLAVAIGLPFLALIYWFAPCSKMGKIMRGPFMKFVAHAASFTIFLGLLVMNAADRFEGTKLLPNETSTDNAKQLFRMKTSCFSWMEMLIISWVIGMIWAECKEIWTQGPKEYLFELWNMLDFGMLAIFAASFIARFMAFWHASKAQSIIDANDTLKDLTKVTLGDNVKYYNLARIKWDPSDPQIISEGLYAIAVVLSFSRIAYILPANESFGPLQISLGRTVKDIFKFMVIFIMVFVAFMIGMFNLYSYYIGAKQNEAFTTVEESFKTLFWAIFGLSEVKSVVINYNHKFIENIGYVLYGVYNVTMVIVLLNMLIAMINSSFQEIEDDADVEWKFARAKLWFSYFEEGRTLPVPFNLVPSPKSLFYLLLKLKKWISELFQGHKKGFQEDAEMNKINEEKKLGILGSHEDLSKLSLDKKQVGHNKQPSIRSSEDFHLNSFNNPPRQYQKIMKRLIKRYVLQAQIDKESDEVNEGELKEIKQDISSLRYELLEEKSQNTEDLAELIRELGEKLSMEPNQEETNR

[11] = IV/PO PK, summary across preclinical species; type: in vivo
dog TRPA1 = dog TRPA1 (Canis lupus familiaris, UniProt A0A8I3Q1Q7); experiment: CHO cell line FLIPR Ca2+ assay, CA-evoked; type: cell-based
MDCK permeability = type: in vitro ADME, canine; conditions: dog
Method in brief: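 MDCK cells were seeded at 2.5 × 10^5 cells/ml and grown 4 d at 37°C, 5% CO2. Medium was DMEM/Earle's balanced salt solution with 10% FBS, renewed on day 2 and the day before the assay.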

[12] = Phase 1 SAD study, plasma PK; type: in vivo, human; conditions: healthy volunteers, dose increased from 75 mg to 600 mg
Method in brief: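 Healthy volunteers in single-ascending-dose cohorts, randomised 6 test compound : 2 placebo, dosed fasted at 25, 75, 200 or 600 mg. Blood sampled before dose and at multiple time points after dose. Plasma concentrations measured by validated analytical methods.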

guinea pig TRPA1 = guinea pig TRPA1 (Cavia porcellus, UniProt H0VJD1); experiment: CHO cell line FLIPR Ca2+ assay, CA-evoked; type: cell-based
human TRPM8 = human TRPM8 (Homo sapiens, UniProt Q7Z2W7); experiment: Ca2+ responses evoked by 50 μM menthol; type: cell-based
rats [13] = experiment: AITC-induced nocifensive behavior in rats; type: in vivo, rat
Method in brief: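 Rats pretreated with test compound at the indicated doses, then given intraplantar AITC. Nocifensive behaviour scored as flinching plus hind paw–directed licking and biting. Data reported as mean ± SEM.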

dog TRPA1, sequence (A0A8I3Q1Q7 1-1118): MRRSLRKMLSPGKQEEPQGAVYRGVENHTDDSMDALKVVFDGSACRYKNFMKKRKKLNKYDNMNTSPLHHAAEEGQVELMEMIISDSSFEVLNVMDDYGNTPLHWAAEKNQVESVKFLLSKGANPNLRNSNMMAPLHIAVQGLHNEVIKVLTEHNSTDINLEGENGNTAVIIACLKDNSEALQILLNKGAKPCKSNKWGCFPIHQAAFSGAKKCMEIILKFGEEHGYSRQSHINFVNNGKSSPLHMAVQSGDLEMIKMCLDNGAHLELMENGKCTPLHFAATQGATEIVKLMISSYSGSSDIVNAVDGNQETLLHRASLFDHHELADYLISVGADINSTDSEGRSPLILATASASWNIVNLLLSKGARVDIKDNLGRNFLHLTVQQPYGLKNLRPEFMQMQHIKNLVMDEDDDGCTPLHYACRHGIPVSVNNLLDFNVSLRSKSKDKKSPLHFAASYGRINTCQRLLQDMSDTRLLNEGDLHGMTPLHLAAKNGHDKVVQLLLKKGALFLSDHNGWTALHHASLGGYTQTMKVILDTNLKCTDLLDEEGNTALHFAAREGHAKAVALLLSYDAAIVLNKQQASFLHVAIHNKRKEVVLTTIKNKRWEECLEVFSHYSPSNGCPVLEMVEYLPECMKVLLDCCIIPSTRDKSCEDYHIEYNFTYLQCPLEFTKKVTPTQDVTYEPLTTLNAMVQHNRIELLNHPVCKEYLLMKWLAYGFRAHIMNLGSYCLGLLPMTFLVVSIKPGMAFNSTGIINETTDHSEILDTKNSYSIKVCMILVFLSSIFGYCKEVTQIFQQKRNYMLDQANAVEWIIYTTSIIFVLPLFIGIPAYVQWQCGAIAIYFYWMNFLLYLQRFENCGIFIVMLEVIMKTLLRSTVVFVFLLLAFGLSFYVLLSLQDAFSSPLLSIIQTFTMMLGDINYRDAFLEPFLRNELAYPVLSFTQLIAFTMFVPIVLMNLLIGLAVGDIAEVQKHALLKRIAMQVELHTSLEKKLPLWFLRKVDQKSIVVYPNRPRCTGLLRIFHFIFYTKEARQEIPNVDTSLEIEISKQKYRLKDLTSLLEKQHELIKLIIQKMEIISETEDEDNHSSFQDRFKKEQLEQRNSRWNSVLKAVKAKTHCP
human TRPV1, sequence (Q8NER1 whole entry): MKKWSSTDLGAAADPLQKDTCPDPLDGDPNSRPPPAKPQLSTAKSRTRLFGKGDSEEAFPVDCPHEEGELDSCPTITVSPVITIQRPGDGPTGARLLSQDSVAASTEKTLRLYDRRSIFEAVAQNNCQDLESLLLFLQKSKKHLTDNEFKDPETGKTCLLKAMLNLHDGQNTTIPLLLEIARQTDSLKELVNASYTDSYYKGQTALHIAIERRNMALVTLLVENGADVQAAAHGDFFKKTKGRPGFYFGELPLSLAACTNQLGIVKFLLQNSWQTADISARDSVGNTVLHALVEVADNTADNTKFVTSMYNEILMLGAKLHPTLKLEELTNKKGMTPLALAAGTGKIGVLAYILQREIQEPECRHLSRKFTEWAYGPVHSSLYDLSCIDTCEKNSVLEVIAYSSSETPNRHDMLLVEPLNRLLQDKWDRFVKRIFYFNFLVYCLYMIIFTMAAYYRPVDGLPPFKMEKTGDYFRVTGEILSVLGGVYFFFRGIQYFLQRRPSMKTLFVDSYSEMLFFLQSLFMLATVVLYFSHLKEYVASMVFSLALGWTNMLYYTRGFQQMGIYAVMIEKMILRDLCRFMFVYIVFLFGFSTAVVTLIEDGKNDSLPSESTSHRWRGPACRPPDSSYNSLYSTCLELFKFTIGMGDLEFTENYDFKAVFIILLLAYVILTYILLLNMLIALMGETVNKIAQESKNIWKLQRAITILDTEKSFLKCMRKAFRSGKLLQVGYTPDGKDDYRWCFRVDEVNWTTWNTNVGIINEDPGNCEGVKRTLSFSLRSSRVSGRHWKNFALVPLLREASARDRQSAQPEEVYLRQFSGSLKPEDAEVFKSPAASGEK
mouse TRPA1, sequence (Q8BLA8 whole entry): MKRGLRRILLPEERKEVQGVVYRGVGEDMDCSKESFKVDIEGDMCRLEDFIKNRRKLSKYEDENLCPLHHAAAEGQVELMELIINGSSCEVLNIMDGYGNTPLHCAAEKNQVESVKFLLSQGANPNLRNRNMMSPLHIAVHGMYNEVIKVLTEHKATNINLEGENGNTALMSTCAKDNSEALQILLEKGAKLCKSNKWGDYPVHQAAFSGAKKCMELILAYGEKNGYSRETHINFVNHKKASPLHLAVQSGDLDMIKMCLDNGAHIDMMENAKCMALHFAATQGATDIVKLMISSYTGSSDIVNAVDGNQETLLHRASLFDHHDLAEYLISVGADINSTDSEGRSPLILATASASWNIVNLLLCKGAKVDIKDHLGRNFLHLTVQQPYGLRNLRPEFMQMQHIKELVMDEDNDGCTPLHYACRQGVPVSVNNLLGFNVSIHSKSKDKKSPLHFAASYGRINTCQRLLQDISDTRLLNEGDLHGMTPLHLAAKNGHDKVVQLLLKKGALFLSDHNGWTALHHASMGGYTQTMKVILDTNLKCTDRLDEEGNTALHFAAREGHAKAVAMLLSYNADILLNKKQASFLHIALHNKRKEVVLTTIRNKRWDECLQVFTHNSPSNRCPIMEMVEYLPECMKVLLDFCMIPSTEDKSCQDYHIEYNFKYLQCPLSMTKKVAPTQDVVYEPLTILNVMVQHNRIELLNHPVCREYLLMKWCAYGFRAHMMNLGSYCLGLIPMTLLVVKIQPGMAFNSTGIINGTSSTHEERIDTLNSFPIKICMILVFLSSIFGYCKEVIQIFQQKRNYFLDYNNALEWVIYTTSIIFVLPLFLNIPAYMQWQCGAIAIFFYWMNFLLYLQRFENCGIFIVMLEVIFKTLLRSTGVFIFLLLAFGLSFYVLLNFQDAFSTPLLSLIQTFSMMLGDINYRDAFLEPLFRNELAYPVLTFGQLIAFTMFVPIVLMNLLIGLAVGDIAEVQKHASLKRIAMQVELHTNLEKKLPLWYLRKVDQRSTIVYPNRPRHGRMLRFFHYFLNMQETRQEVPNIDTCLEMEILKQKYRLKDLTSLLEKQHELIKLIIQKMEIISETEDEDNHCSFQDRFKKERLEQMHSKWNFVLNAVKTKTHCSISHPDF
guinea pig TRPA1, sequence (H0VJD1 1-991): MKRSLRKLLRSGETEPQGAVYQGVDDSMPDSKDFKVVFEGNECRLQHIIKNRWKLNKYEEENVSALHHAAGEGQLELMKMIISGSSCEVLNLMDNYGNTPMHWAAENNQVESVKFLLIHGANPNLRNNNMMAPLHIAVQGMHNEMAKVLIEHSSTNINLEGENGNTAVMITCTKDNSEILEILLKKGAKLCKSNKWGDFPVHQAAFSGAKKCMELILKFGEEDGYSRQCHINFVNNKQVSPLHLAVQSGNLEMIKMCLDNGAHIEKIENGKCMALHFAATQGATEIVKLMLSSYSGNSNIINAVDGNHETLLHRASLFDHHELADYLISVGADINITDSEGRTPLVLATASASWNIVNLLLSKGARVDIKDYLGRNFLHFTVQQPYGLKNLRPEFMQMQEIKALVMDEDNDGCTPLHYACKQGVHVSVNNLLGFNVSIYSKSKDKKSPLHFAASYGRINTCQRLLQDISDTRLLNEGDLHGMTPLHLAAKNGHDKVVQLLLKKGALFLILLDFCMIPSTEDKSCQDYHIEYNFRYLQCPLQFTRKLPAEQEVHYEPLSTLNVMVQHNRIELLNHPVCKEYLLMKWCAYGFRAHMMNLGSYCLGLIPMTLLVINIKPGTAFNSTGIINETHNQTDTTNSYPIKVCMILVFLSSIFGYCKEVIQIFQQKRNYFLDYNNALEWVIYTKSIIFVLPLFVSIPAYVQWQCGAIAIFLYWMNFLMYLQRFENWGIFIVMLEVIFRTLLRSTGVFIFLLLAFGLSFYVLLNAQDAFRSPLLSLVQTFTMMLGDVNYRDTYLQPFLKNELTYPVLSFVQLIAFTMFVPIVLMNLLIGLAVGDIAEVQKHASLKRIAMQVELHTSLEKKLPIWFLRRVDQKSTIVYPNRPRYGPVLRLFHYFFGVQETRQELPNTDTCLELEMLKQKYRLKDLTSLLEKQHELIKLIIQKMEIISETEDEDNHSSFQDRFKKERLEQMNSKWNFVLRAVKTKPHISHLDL

SMILES: CCC(=N\O)/C(C)=C/c1ccc(F)cc1 [A-967079, reference compound]
- times less potent than GDC-0334 ([1]; HASMC contraction assay (Fig. 2 C)): ~500 times

SMILES: C[C@H]1[C@H](F)C[C@@H](C(=O)NCc2cc(-c3cnc(C(F)(F)F)nc3)ncc2C(F)(F)F)N1S(=O)(=O)c1ccc(F)cc1 [GDC-0334, (2S,4R,5S)-4-fluoro-1-(4-fluorophenylsulfonyl)-5-methyl-N-((5-(trifluoromethyl)-2-(2-(trifluoromethyl)pyrimidin-5-yl)pyridin-4-yl)methyl)pyrrolidine-2-carboxamide]
- IC50 (mouse TRPA1): 2.7 nM
- effect on AITC-induced calcium flux (HASMCs): inhibited calcium flux
- IC50 [2]: 3.6 nM
- AITC-induced DBF (guinea pigs [3]): dose-dependent reduction
- BALF infiltrates to the airways (guinea pigs [4]): significantly reduced BALF infiltrates
- AITC-induced pain and itch (healthy volunteers [5]; healthy volunteers dosed with 600 mg): near-complete inhibition
- AITC-induced pain and itch (healthy volunteers [5]; healthy volunteers, 25-600 mg vs placebo, verbal rating 0–10): dose dependently reduced
- DBF response to the AITC skin challenge (healthy volunteers [5]; healthy volunteers, AITC challenge 3–8 h after oral dosing): strong PD effect
- free plasma concentration with near-complete inhibition of AITC-induced DBF (healthy volunteers [5]; healthy volunteers, free plasma): > 4.92 nM
- plasma concentration with near-complete inhibition of AITC-induced DBF (healthy volunteers [5]; healthy volunteers, total plasma): > 250 ng/mL
- metabolite stability in cross-species hepatocytes [6]: moderate to high
- IC50 ([1]; Homo sapiens, HASMC, read-out: HASMC contraction IC50): 1.8 nM
- effect on AITC-induced calcium flux (HLFs): inhibited calcium flux
- TEAEs thought to be related to treatment (healthy volunteers [7]): one case of mild headache
- serious TEAEs (healthy volunteers [7]): no serious treatment-emergent AEs
- tolerability (healthy volunteers [7]): well tolerated with only mild or moderate adverse events
- AITC-induced DBF (rats [8]): Dose-dependent decreases in the DBF rise-times and maximal levels
- IC50 (human TRPV1): > 10000 nM
- Evans blue perfusion (AITC-induced vascular leakage) (rats [9]): Dose-dependent reductions
- substance P (SP) in BALF after OVA challenge (rats [10]): significantly blunted an increase
- IC50 (human TRPC6): > 10000 nM
- clearances [11]: low to moderate
- IC50 (dog TRPA1): 102 nM
- Papp A→B at 180 min, 10 µM (MDCK permeability): 18.9 ×10⁻⁶ cm/s
- exposures (Cmax, AUC0–24h, AUC0–72h) vs dose [12]: Approximately dose-proportional increases
- IC50 (guinea pig TRPA1): 11.1 nM
- IC50 (human TRPM8): > 10000 nM
- AITC-induced nocifensive behavior (rats [13]; 3-mg/kg dose): suppression comparable to that of Trpa1^−/− rats
- AITC-induced nocifensive behavior (rats [13]; pretreatment, indicated doses): reduced AITC-induced nocifensive behavior in a dose-dependent manner
